Experimental data from ChEMBL document CHEMBL1122878, “New antihistaminic N-heterocyclic 4-piperidinamines. 3. Synthesis and antihistaminic activity of N-(4-piperidinyl)-3H-imidazo[4,5-b]pyridin-2-amines” (1985).

Key:
Assay type in all cases: functional
Rattus norvegicus [1] = assay: In vivo antihistaminic activity after 2 hours of oral administration using 48/80 lethality test in rat.
Outline: (§1)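 Male inbred Wistar rats, 230–270 g, starved overnight, housed at 21 ± 1 °C and 65 ± 5% RH. Protection was survival at 4 h. ED50 by Finney from five rats per dose, at least three doses in a geometric series 0.0025–40 mg/kg.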

Rattus norvegicus [2] = assay: In vivo antihistaminic activity after 1 hour of subcutaneous administration using 48/80 lethality test in rat.; details: sc; outline: as §1
Cavia porcellus [3] = assay: In vivo antihistaminic activity after 24 hr of oral administration using histamine lethality test in guinea pig.
Outline: (§2)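 Male albino guinea pigs, 280–360 g. Compound given orally in twofold dose increments 3, 24, 48 or 96 h before an iv challenge with histamine dihydrochloride at 1.25 mg/kg. Protection was survival at 1 h. PD50 with confidence limits by Finney, using 4–6 animals per dose and time point, at least three doses from a geometric series 0.0025–5.0 mg/kg.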

Cavia porcellus [4] = assay: In vivo antihistaminic activity after 3 hr of oral administration using histamine lethality test in guinea pig.; outline: as §2
Cavia porcellus [5] = assay: In vivo antihistaminic activity after 48 hr of oral administration using histamine lethality test in guinea pig.; outline: as §2
Cavia porcellus [6] = assay: In vivo antihistaminic activity after 24 hr of oral administration using histamine lethality test in guinea pig; outline: as §2
Cavia porcellus [7] = assay: In vivo antihistaminic activity after 48 hr of oral administration using histamine lethality test in guinea pig; outline: as §2
Cavia porcellus [8] = assay: In vivo antihistaminic activity after 96 hr of oral administration using histamine lethality test in guinea pig; outline: as §2
Cavia porcellus [9] = assay: In vivo antihistaminic activity after 3 hr of oral administration using histamine lethality test in guinea pig; outline: as §2

For `CN1CCC(Nc2nc3cccnc3n2Cc2ccc(F)cc2)CC1`, the ED50 (Rattus norvegicus [1]) was greater than 2.5 mg/kg and the ED50 (Rattus norvegicus [2]) was 0.08 mg/kg.
`Cc1cccc(C)c1NC(=O)CN1CCC(Nc2nc3cccnc3n2Cc2ccccc2)CC1` was tested, and the ED50 (Rattus norvegicus [2]) was greater than 2.5 mg/kg.
In the case of `c1ccc(Cn2c(NC3CCN(C4CCCCC4)CC3)nc3cccnc32)cc1`, the ED50 (Rattus norvegicus [1]) is reported as greater than 2.5 mg/kg and the ED50 (Rattus norvegicus [2]) is reported as 0.63 mg/kg.
Compound `CC(C)N1CCC(Nc2nc3cccnc3n2Cc2ccccc2)CC1` has an ED50 (Rattus norvegicus [1]) greater than 2.5 mg/kg and an ED50 (Rattus norvegicus [2]) of 0.63 mg/kg.
`O=C(NCCN1CCC(Nc2nc3cccnc3n2Cc2ccccc2)CC1)c1ccc(F)cc1` was tested, and the ED50 (Rattus norvegicus [1]) was 1.25 mg/kg and the ED50 (Rattus norvegicus [2]) was 0.08 mg/kg.
`Fc1ccc(Cn2c(NC3CCN(CCc4cccs4)CC3)nc3cccnc32)cc1` was tested, and the ED50 (Rattus norvegicus [1]) was greater than 2.5 mg/kg and the ED50 (Rattus norvegicus [2]) was 0.16 mg/kg.
`Fc1ccc(Cn2c(NC3CCN(CCc4ccccn4)CC3)nc3cccnc32)cc1` gave an ED50 (Rattus norvegicus [1]) of 0.31 mg/kg and an ED50 (Rattus norvegicus [2]) of 0.04 mg/kg.
`c1ccc(CCN2CCC(Nc3nc4cccnc4n3Cc3ccccc3)CC2)cc1` gave an ED50 (Rattus norvegicus [1]) greater than 2.5 mg/kg and an ED50 (Rattus norvegicus [2]) of 0.08 mg/kg.
`O=C(CCCN1CCC(Nc2nc3cccnc3n2Cc2ccc(F)cc2)CC1)c1ccc(F)cc1` gave an ED50 (Rattus norvegicus [1]) of 1.25 mg/kg and an ED50 (Rattus norvegicus [2]) of 0.04 mg/kg.
Work on `OC(COc1ccccc1)CN1CCC(Nc2nc3cccnc3n2Cc2ccccc2)CC1` (stereo not drawn) yielded an ED50 (Rattus norvegicus [1]) of 0.63 mg/kg and an ED50 (Rattus norvegicus [2]) of 0.16 mg/kg.
In the case of `Fc1ccc(Cn2c(NC3CCN(C/C=C/c4ccccc4)CC3)nc3cccnc32)cc1`, the ED50 (Rattus norvegicus [1]) is reported as greater than 2.5 mg/kg and the ED50 (Rattus norvegicus [2]) is reported as 1.25 mg/kg.
`C(=C\c1ccccc1)/CN1CCC(Nc2nc3cccnc3n2Cc2ccccc2)CC1` gave an ED50 (Rattus norvegicus [1]) of 1.25 mg/kg and an ED50 (Rattus norvegicus [2]) of 1.25 mg/kg.
In the case of `c1ccc(Cn2c(NC3CCN(CCOc4ccccc4)CC3)nc3cccnc32)cc1`, the ED50 (Rattus norvegicus [1]) is reported as 1.25 mg/kg and the ED50 (Rattus norvegicus [2]) is reported as 0.31 mg/kg.
For `CN(C)C(=O)C(CCN1CCC(Nc2nc3cccnc3n2Cc2ccccc2)CC1)(c1ccccc1)c1ccccc1`, the ED50 (Rattus norvegicus [2]) was greater than 2.5 mg/kg.
`Oc1nc2ccccc2n1CCCN1CCC(Nc2nc3cccnc3n2Cc2ccc(F)cc2)CC1` was tested, and the ED50 (Rattus norvegicus [1]) was 2.5 mg/kg and the ED50 (Rattus norvegicus [2]) was 0.63 mg/kg.
`Fc1ccc(OCCCN2CCC(Nc3nc4cccnc4n3Cc3ccccc3)CC2)cc1` showed an ED50 (Rattus norvegicus [1]) of 1.25 mg/kg and an ED50 (Rattus norvegicus [2]) of 1.25 mg/kg.
Work on `c1ccc(Cn2c(NC3CCN(CCN4CCOCC4)CC3)nc3cccnc32)cc1` yielded an ED50 (Rattus norvegicus [1]) of 2.5 mg/kg and an ED50 (Rattus norvegicus [2]) of 0.63 mg/kg.
For `COc1ccc(CCN2CCC(Nc3nc4cccnc4n3Cc3ccccc3)CC2)cc1`, the ED50 (Rattus norvegicus [1]) was 0.31 mg/kg and the ED50 (Rattus norvegicus [2]) was 0.16 mg/kg.
For `COc1ccc(CCN2CCC(Nc3nc4cccnc4n3Cc3ccc(F)cc3)CC2)cc1`, the ED50 (Cavia porcellus [3]) was 0.12 mg/kg, the ED50 (Cavia porcellus [4]) was 0.16 mg/kg and the ED50 (Rattus norvegicus [1]) was 0.16 mg/kg. The ED50 (Rattus norvegicus [2]) was 0.31 mg/kg and the ED50 (Cavia porcellus [5]) was 0.25 mg/kg.
`CCCCN1CCC(Nc2nc3cccnc3n2Cc2ccccc2)CC1` was tested, and the ED50 (Rattus norvegicus [1]) was greater than 2.5 mg/kg and the ED50 (Rattus norvegicus [2]) was 0.16 mg/kg.
`Fc1ccc(Cn2c(NC3CCN(CCc4ccccc4)CC3)nc3cccnc32)cc1` gave an ED50 (Rattus norvegicus [1]) greater than 2.5 mg/kg and an ED50 (Rattus norvegicus [2]) of 0.31 mg/kg.
`COc1ccc(CCN2CCC(Nc3nc4ccccc4n3Cc3ccc(F)cc3)CC2)cc1` [ASTEMIZOLE] gave an ED50 (Cavia porcellus [6]) of 0.07 mg/kg, an ED50 (Cavia porcellus [7]) of 0.04 mg/kg and an ED50 (Cavia porcellus [8]) of 0.19 mg/kg. For the same compound, the ED50 (Rattus norvegicus [1]) was 0.11 mg/kg, the ED50 (Rattus norvegicus [2]) was 0.11 mg/kg and the ED50 (Cavia porcellus [9]) was 0.33 mg/kg.
`Fc1ccc(Cn2c(NC3CCN(CCCC(c4ccc(F)cc4)c4ccc(F)cc4)CC3)nc3cccnc32)cc1` showed an ED50 (Rattus norvegicus [2]) greater than 2.5 mg/kg.
Compound `CCn1nnn(CCN2CCC(Nc3nc4cccnc4n3Cc3ccc(F)cc3)CC2)c1=O` has an ED50 (Rattus norvegicus [1]) greater than 2.5 mg/kg and an ED50 (Rattus norvegicus [2]) of 0.31 mg/kg.
Compound `c1ccc(Cn2c(NC3CCN(CCC(c4ccccc4)c4ccccc4)CC3)nc3cccnc32)cc1` has an ED50 (Rattus norvegicus [2]) greater than 2.5 mg/kg.
`C=CCN1CCC(Nc2nc3cccnc3n2Cc2ccccc2)CC1` showed an ED50 (Rattus norvegicus [1]) greater than 2.5 mg/kg and an ED50 (Rattus norvegicus [2]) of 0.31 mg/kg.
`O=C(CCCN1CCC(Nc2nc3cccnc3n2Cc2ccccc2)CC1)c1ccc(F)cc1` was tested, and the ED50 (Rattus norvegicus [1]) was 1.25 mg/kg and the ED50 (Rattus norvegicus [2]) was 0.31 mg/kg.
Compound `c1ccc(Cn2c(NC3CCN(CC4COc5ccccc5O4)CC3)nc3cccnc32)cc1` (stereo not drawn) has an ED50 (Rattus norvegicus [1]) greater than 2.5 mg/kg and an ED50 (Rattus norvegicus [2]) of 0.63 mg/kg.
`CN1CCC(Nc2nc3cccnc3n2Cc2ccccc2)CC1` gave an ED50 (Rattus norvegicus [1]) greater than 2.5 mg/kg and an ED50 (Rattus norvegicus [2]) of 0.08 mg/kg.
`Fc1ccc(Cn2c(NC3CCN(CCCOc4ccccc4)CC3)nc3cccnc32)cc1` gave an ED50 (Rattus norvegicus [1]) of 0.31 mg/kg and an ED50 (Rattus norvegicus [2]) of 0.31 mg/kg.
